{"data": "Results of several laboratories", "read-out": "enzyme activity", "action": "inhibitor", "CDK2": "Cyclin-dependent kinase 2 (CDK2, Homo sapiens, UniProt P24941)", "CDK2 with cyclin A": "Cyclin-dependent kinase 2, with cyclin A (CDK2, Homo sapiens, UniProt P24941)"}
{"target": "CDK2", "conditions": "10 µM", "inhibition [%]": -0.24, "SMILES": "CNc1cccc2cc(C(=O)Nc3ccc(C(=O)O)cc3)c(=O)[nH]c12"}
{"target": "CDK2", "conditions": "0.1 µM", "inhibition [%]": "95 to 96", "SMILES": "Nc1nc(Nc2ccc(S(N)(=O)=O)cc2)sc1C(=O)c1ccccc1[N+](=O)[O-]"}
{"target": "CDK2 with cyclin A", "test": "FRET", "conditions": "10 µM", "inhibition [%]": 4, "SMILES": "CN(C)C1CCN(CC#Cc2nn(C3CCCC3)c3nc(NCc4ccccc4)ncc23)C1 (stereo not drawn)"}
{"target": "CDK2 with cyclin A", "conditions": "1 µM", "inhibition [%]": 1, "SMILES": "COc1cc2ncnc(Nc3ccc(Oc4ccccc4)c(C)c3C)c2cc1OC"}
{"target": "CDK2 with cyclin A", "conditions": "1 µM", "inhibition [%]": -13, "SMILES": "C=CC(=O)Nc1cc(Nc2nccc(Nc3cc(Cl)c(F)cc3C(C)(C)O)n2)c(OC)cc1N1CC[C@@H](N(C)C)C1"}
{"target": "CDK2 with cyclin A", "conditions": "1 µM", "inhibition [%]": 0, "SMILES": "CN1CC(Oc2cnc(C#N)cc2-c2ccn3nc(NC(=O)C4CC4)cc3c2)C1"}
{"target": "CDK2 with cyclin A", "conditions": "0.1 µM", "inhibition [%]": 1, "SMILES": "COc1cc(-c2cc(-c3ccc(N4CCNCC4)cc3)cnc2N)cc(OC)c1OC"}
{"target": "Cyclin-dependent kinase 2, with cyclin E (CDK2, Homo sapiens, UniProt P24941)", "conditions": "1 µM", "inhibition [%]": "< 10", "SMILES": "CCCS(=O)(=O)Nc1ccc(F)c(C(=O)c2c[nH]c3ncc(-c4ccc(Cl)cc4)cc23)c1F"}
{"target": "CDK2", "test": "radiometric", "conditions": "2 µM", "inhibition [%]": 50.8, "SMILES": "Cn1cnc(Br)c1C1=CN(c2ncnc3[nH]cnc23)CCS1"}
{"target": "Cyclin-dependent kinase 2, with cyclin A2 (CDK2, Homo sapiens, UniProt P24941)", "conditions": "0.1 µM", "inhibition [%]": 0.5, "SMILES": "CC/C(=N\\NC(=O)NCc1cccc(O)c1)c1ccc(O)c(C)c1O"}
{"target": "CDK2", "test": "radiometric", "conditions": "2 µM", "inhibition [%]": 49.1, "SMILES": "Cn1cncc1C1=CN(c2ncnc3[nH]cnc23)CCS1"}
{"target": "Cyclin-dependent kinase 2, with cyclin O (CDK2, Homo sapiens, UniProt P24941)", "conditions": "10 µM", "inhibition [%]": 8, "SMILES": "CS(=O)(=O)Nc1cccc(-c2csc(NC(=O)CSc3nc4nccnc4c(=O)n3CCc3ccccc3)n2)c1"}
